# Calls of active or inactive are those of the source. The calls are words filed in the database; no cut-off is given here.
# Columns and labels:
# Huh-7 = test: Cytotoxicity against human HuH7 cells after 24 hrs by resazurin reduction assay; format: cell-based; conditions: huh-7, 24 h
# Method in brief: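 Same multiplexed wells as the luciferase readout: cells with the Neo/EMCV-IRES-Fluc construct under Geneticin, exposed to compound for 24 h, then viability is read by non-invasive resazurin reduction before lysis. Eight concentrations from 0 to 10 μM, in quadruplicate. Activity is normalized to DMSO (0%) and 500 μM benzalkonium chloride (−100%).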
# Nucleic Acid [1] = test: Antagonist activity at ECMV genomic RNA internal ribosomal entry site in human HuH7 cells after 24 hrs by firefly luciferase reporter gene assay relative to control; format: functional, cell-based; conditions: Encephalomyocarditis virus; Huh-7
# Method in brief: (§1)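 Cells carry a bicistronic construct (Neo translated cap-dependently, firefly luciferase under EMCV IRES) and are grown with Geneticin. After 24 h with or without compound, resazurin viability is read first, then cells are lysed and luciferase is quantified (Steady-Glo). Dose response uses eight concentrations from 0 to 10 μM in quadruplicate. Normalization: DMSO 0%, 500 μM benzalkonium chloride −100%. Values reported are AC50, absolute AC50 (activity at −50% for antagonists, 50% for agonists) and Amax (activity at highest concentration).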
# Nucleic Acid [2] = test: Antagonist activity at ECMV genomic RNA internal ribosomal entry site in human HuH7 cells after 24 hrs by firefly luciferase reporter gene assay; format: functional, cell-based; conditions: Encephalomyocarditis virus; Huh-7; method in brief: as §1
# Nucleic Acid [3] = test: Agonist activity at ECMV genomic RNA internal ribosomal entry site in human HuH7 cells after 24 hrs by firefly luciferase reporter gene assay; format: functional, cell-based; conditions: Encephalomyocarditis virus; Huh-7; method in brief: as §1
# Nucleic Acid [4] = test: Agonist activity at ECMV genomic RNA internal ribosomal entry site in human HuH7 cells assessed as activity measured at the highest concentration after 24 hrs by firefly luciferase reporter gene assay relative to control; format: functional, cell-based; conditions: Encephalomyocarditis virus; Huh-7; method in brief: as §1
SMILES,Activity (Huh-7),Activity (Nucleic Acid [1]),Activity (Nucleic Acid [2]) [µM],Activity (Nucleic Acid [3]),Activity (Nucleic Acid [4])
COc1ccccc1N1CCN(CC(O)COc2ccc(-c3cc(C#N)c(=O)[nH]c3C)cc2)CC1 (configuration not stated) [SATERINONE],Non-toxic,172,5.46,,
COc1ccc(OCC(O)CN2CCN(c3ccccc3OC)CC2)c(C(C)(C)C)c1 (configuration not stated),Non-toxic,-42,3.08,,
CCc1cc2cc3c(=O)n4c(nc3cc2s1)-c1[nH]c2ccc(OC)cc2c1CC4,Non-toxic,,,0.35 µM,33.5
COCCn1c(NC(COC)c2ccc(OC)c(OC)c2)nc2c1c(=O)n(C)c(=O)n2C (configuration not stated),Non-toxic,,,inactive,0.53
COc1ccc2[nH]c3c(c2c1)CCn1c-3nc2cc3sc4c(c3cc2c1=O)CCCCCC4,Non-toxic,,,2.16 µM,26.2
COc1ccccc1N1CCN(CC(O)COc2cccc3ccccc23)CC1 (configuration not stated) [NAFTOPIDIL],Non-toxic,-34,1.48,,
COc1ccc2[nH]c3c(c2c1)CCn1c-3nc2cc3sc4c(c3cc2c1=O)CCCC4,Non-toxic,,,inactive,-7.44
O=c1c2ccccc2nc2n1CCc1c-2[nH]c2ccccc12 [RUTAECARPINE],Non-toxic,,,27.6 µM,1030
COCCn1c(NC(CO)c2ccc(OC)c(OC)c2)nc2c1c(=O)n(C)c(=O)n2C (configuration not stated),Non-toxic,,,42.8 µM,346

# — ChEMBL document CHEMBL2029204, “Latent hit series hidden in high-throughput screening data” (J Med Chem, 2012)
